Experimental data from ChEMBL document CHEMBL4725264, “Synthesis and biological evaluation of a novel photo-activated histone deacetylase inhibitor” (Bioorg Med Chem Lett, 2020).
The source made the active and inactive calls. The rule behind the calls is not given here.

What was measured:
[1] = molecular target: T1, Histone deacetylase (Homo sapiens) (UniProt Q13547+O15379+Q9UBN7+Q92769+Q9UQL6+Q8WUI4+Q9BY41+Q96DB2+P56524+Q9UKV0+Q969S8); assay: Inhibition of HDAC in human HL-60 cells assessed as increase in H3 histone acetylation at 10 uM after 24 hrs by Western blot anlaysis; assay type: cell-based
How it was run: (§1)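 Caged compound coated on angioplasty balloon at 3.0ug/mm2. Balloon either exposed to 365 nm UV (65mW, 4 min) or left unexposed, then compound eluted. HL60 cells (RPMI-1640, 10% heat-inactivated FCS, 37 °C, 5% CO2) treated with eluate at 10.0 µM for 24 h, then PBS-washed. Histones acid-extracted (H2SO4, acetone precipitation), quantified by Bradford. 25 µg per lane run on 15% SDS-PAGE and transferred to PVDF. Blocked in 5% milk, probed overnight at 4 °C with anti-acetyl histone H3, detected with HRP anti-rabbit IgG (1:1000). Untreated cells as control.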

[2] = molecular target: T1, Histone deacetylase (Homo sapiens); assay: Inhibition of HDAC in human HL-60 cells assessed as increase in H3 histone acetylation at 10 uM under UV irradiation after 24 hrs by Western blot anlaysis; assay type: cell-based; how it was run: as §1
HUVEC = assay: Cytotoxicity against HUVEC at 1.0 mmol/L after 24 hrs by trypan blue staining based assay; assay type: cell-based; conditions: human, 1000 µM
How it was run: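 HUVECs (pooled donor) grown in Medium-199 with 20% FCS, endothelial cell growth factor and heparin, 37 °C, 5% CO2. Agents dissolved in 100% DMSO and added at final 1.0 mmol/L for 24 h. Viability scored by 0.4% trypan blue exclusion right after culture, relative to viable count at start. Untreated cells as control. At least 3 repeats, averaged.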

[3] = Drug metabolism assessed as photolysis by measuring parent compound at 4.26 mM using MeCN and Water (1:3) as solvent system measured upon irradiation with 8-Watt UV365nm light after 30 mins by HPLC analysis; assay type: physicochemical; conditions: MeCN and water (1:3) solvent system, read-out: Drug metabolism
How it was run: (§2)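 Caged compound prepared as 4.26 mM solution in MeCN/water (1:3). Irradiated with 8-Watt 365 nm UV lamp. Aliquots taken at 30, 45, 60, 75 and 90 min and analysed by HPLC for remaining caged parent and released hydroxamic acid (identified by m/z). Carboxamide side product tracked by its separate peak.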

[4] = Drug metabolism assessed as photolysis by measuring parent compound at 4.26 mM using MeCN and Water (1:3) as solvent system measured upon irradiation with 8-Watt UV365nm light after 45 mins by HPLC analysis; assay type: physicochemical; conditions: MeCN and water (1:3) solvent system, read-out: Drug metabolism; how it was run: as §2
[5] = Drug metabolism assessed as photolysis by measuring parent compound at 4.26 mM using MeCN and Water (1:3) as solvent system measured upon irradiation with 8-Watt UV365nm light after 60 mins by HPLC analysis; assay type: physicochemical; conditions: MeCN and water (1:3) solvent system, read-out: Drug metabolism; how it was run: as §2
[6] = Drug metabolism assessed as photolysis by measuring parent compound at 4.26 mM using MeCN and Water (1:3) as solvent system measured upon irradiation with 8-Watt UV365nm light after 75 mins by HPLC analysis; assay type: physicochemical; conditions: MeCN and water (1:3) solvent system, read-out: Drug metabolism; how it was run: as §2
[7] = Drug metabolism assessed as photolysis by measuring parent compound at 4.26 mM using MeCN and Water (1:3) as solvent system measured upon irradiation with 8-Watt UV365nm light after 90 mins by HPLC analysis; assay type: physicochemical; conditions: MeCN and water (1:3) solvent system, read-out: Drug metabolism; how it was run: as §2
[8] = Drug metabolism assessed as photolysis by measuring parent compound at 85 uM using DMSO, EtOH and water (4:4:92) as solvent system measured upon irradiation with 100mW UV365nm light after 2 mins by HPLC analysis; assay type: physicochemical
[9] = Drug metabolism assessed as photolysis by measuring parent compound at 85 uM using DMSO, EtOH and water (4:4:92) as solvent system measured upon irradiation with 100mW UV365nm light after 4 mins by HPLC analysis; assay type: physicochemical; conditions: EtOH and water (4:4:92) solvent system, read-out: Drug metabolism
[10] = Drug metabolism assessed as photolysis by measuring parent compound at 85 uM using DMSO, EtOH and water (4:4:92) as solvent system measured upon irradiation with 100mW UV365nm light after 6 mins by HPLC analysis; assay type: physicochemical; conditions: EtOH and water (4:4:92) solvent system, read-out: Drug metabolism

inhibition [1]	inhibition [2]	remaining at 0.5 h, 4260 µM [3] [%]	remaining at 0.75 h, 4260 µM [4] [%]	remaining at 1 h, 4260 µM [5] [%]	remaining at 1.25 h, 4260 µM [6] [%]	remaining at 1.5 h, 4260 µM [7] [%]	Drug metabolism [8] [%]	remaining at 4 min, 85 µM [9] [%]	remaining at 0.1 h, 85 µM [10] [%]	Structure (SMILES)	Activity (HUVEC)
inactive	Active	53.3	18	8.4	2.4	0.7	28.9	11.1	8.2	COc1cc(C(C)ONC(=O)c2ccc(-c3cccc(NS(C)(=O)=O)c3)cc2)c([N+](=O)[O-])cc1OCCCC(=O)O (centres undefined)	Non-Toxic
Active	–	–	–	–	–	–	–	–	–	CS(=O)(=O)Nc1cccc(-c2ccc(C(=O)NO)cc2)c1	Toxic
–	–	–	–	–	–	–	–	–	–	CC(=O)O[C@H]1C(=O)[C@@]2(C)[C@H]([C@H](OC(=O)c3ccccc3)[C@]3(O)C[C@H](OC(=O)[C@H](O)[C@@H](NC(=O)c4ccccc4)c4ccccc4)C(C)=C1C3(C)C)[C@]1(OC(C)=O)CO[C@@H]1C[C@@H]2O [PACLITAXEL]	Toxic
